Experimental data from paper PMC5182512 (Phytochemistry, 2014).

Target: CrSMT (Chlamydomonas reinhardtii, UniProt A8IJ34)
Assay: [methyl-3H3]SAM radiometric assay, initial velocity, Lineweaver-Burk
Type: biochemical
Details: E. coli lysate; 100 μM SAM (saturating), phosphate buffer pH 7.5
Outline: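 Recombinant 384-aa CrSMT expressed in E. coli BL21(DE3), IPTG-induced (0.4 mM, 2 h, 30 °C), French-press lysate in 20 mM phosphate, 5% glycerol, pH 7.5. Lysate (1–2 mg total protein) incubated 45 min with sterol acceptor 5–150 μM plus [methyl-3H3]SAM (0.6 μCi). Methanolic KOH saponification, hexane extraction of non-saponifiable lipids. Sterol-free background 500–1000 dpm. Lineweaver–Burk analysis.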

Question: Which Km does the source give for `CC(C)=CCC[C@@H](C)[C@H]1CC[C@@]2(C)C3=C(CC[C@]12C)[C@@]1(C)CC[C@H](O)C(C)(C)[C@@H]1CC3` [compound 1, Lanosterol] here?
Answer: 24 µM

Question: Which Km does the source give for `CC(C)=CCC[C@@H](C)[C@H]1CC[C@H]2C3=C(CC[C@]12C)[C@@]1(C)CC[C@H](O)C[C@@H]1CC3` [compound 9, Zymosterol] here?
Answer: 22 µM
